# Read-outs that look alike come from different tables or passages of the source.
# How the values were obtained:
# PfM18AAP = settings: cited from earlier work
# recombinant CTSL1 = recombinant CTSL1 (Fasciola hepatica, UniProt Q7JNQ9); assay: Cathepsin L1; type: biochemical
# [1] = biological target: PfM18AAP extracts (soluble freeze-thaw extracts of parasites) (Plasmodium falciparum, UniProt Q8I2J3); assay: Malaria cell lysate assay; type: biochemical; settings: at ≤5μM
# Procedure, shortened: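 Human erythrocytes infected in vitro were washed in PBS and parasites released with saponin. Three freeze-thaw cycles followed and supernatant extracts were kept. Extracts were incubated with test compound plus CoCl2 and aminoacyl-NHMec substrate (given as both H-Glu- and H-Asp-NHMec). Decreased fluorescence from substrate cleavage was taken as inhibition. Vehicle and background controls were included.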
# [2] = system: P. falciparum infected red blood cells; assay: Parasite growth assay; type: cell-based, Plasmodium falciparum; settings: 10 μM test concentration
# Procedure, shortened: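 Asexual erythrocytic-stage P. falciparum in infected RBCs was incubated with test compound at 10 µM in hypoxanthine-free medium, then 3H-hypoxanthine was added. 3H incorporation was measured after 48 h; reduced incorporation was scored as inhibition. Each plate held vehicle and uninfected-RBC background controls (DMSO ≤1%).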
# [3] = biological target: T1, purified recombinant PfM18AAP (Plasmodium falciparum, UniProt Q8I2J3); assay: Ki determination and mode of inhibition; type: biochemical; settings: for mode of inhibition of PfM18AAP: comparison of fits, Lineweaver-Burk plots
# T1 sequence (Q8I2J3 1-570): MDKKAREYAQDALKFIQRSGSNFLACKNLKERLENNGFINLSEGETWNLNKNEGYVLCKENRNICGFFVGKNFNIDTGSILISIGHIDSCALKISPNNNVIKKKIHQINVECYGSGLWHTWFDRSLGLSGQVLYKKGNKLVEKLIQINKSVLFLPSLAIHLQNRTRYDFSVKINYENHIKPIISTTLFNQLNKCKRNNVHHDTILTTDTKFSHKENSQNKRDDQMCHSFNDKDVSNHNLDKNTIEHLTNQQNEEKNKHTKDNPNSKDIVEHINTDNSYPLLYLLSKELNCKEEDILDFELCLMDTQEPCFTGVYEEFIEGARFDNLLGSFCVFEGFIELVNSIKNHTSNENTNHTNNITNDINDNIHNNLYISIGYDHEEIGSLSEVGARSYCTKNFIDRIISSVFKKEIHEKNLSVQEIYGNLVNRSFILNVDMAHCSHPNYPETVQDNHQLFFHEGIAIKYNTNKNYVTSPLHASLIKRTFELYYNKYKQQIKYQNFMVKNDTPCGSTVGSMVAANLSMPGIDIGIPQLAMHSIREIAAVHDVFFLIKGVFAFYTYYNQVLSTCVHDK
# [4] = previous primary screens at SRIMSC; ref PubChem AIDs 1859, 1931, 651959; cited from earlier work
# mammalian cytotoxicity = settings: previous primary screens, where tested; ref PubChem AIDs 1486, 1825; cited from earlier work
# bacterial viability = settings: previous primary screens, where tested; ref PubChem AIDs 449731, 651606; cited from earlier work
# serotonin receptor = settings: previous primary screens; ref PubChem AIDs 612 and 504916; cited from earlier work
Compound,effect of metal ion on PfM18AAP activity (PfM18AAP),mode of inhibition of PfM18AAP [3],activity in similarly formatted enzymatic inhibition assays [4],activity in mammalian cytotoxicity screens (mammalian cytotoxicity),activity in bacterial viability screens (bacterial viability),activity in cell-based screens at SRIMSC (serotonin receptor screens) (serotonin receptor),other results
"[Cl-].[Cl-].[Zn+2] [Zn(II), ZnCl2, reference compound]",–,–,–,–,–,–,concentration at which PfM18AAP is inhibited (PfM18AAP): > 1 mM
[Mn+2] [manganese],enhanced,–,–,–,–,–,–
[Cl-].[Cl-].[Co+2] [cobalt],enhanced,–,–,–,–,–,–
"CN1CCc2cccc3c2[C@@H]1Cc1ccc(O)c(O)c1-3.Cl.O [CID 6852389, (S)-(+)-Apomorphine hydrochloride hydrate]",–,non-competitive,devoid of activity,inactive,inactive,"inactive in all cell-based screens tested at the SRIMSC, except for two serotonin receptor screens","IC50 (recombinant CTSL1; read-out: IC50 in CTSL1 titration experiments, 10 point titration, triplicate): > 59600 nM; efficacy in P. falciparum lysate assay [1]: 84%; inhibition in 3H hypoxanthine incorporation assay [2]: 87%; Ki ([3]; read-out: Ki (non-linear regression), powder samples, substrate Glu-NHMec): 3390 ± 360 nM"
"C[C@H](NC(=O)[C@H](Cc1ccccc1)NC(=O)OCc1ccccc1)C(=O)C=[N+]=[N-] [Z-Phe-Ala diazomethylketone, Z-Phe-Ala-diazomethylketone, reference compound]",–,–,–,–,–,–,"IC50 (recombinant CTSL1; read-out: IC50 of positive control in CTSL1 HTS assay, average, N=22 plates): 15.4 nM"
"Oc1ccc(CCNc2c3ccccc3nc3ccccc23)cc1O [CID 23724194, 4-[2-(acridin-9-ylamino)ethyl]benzene-1,2-diol]",–,non-competitive,devoid of activity,inactive,inactive,"inactive in all cell-based screens tested at the SRIMSC, except for two serotonin receptor screens",IC50 (recombinant CTSL1): > 59600 nM; Ki [3]: 1350 ± 150 nM

# Reference: publication PMC4641816 (Journal of biomolecular screening, 2014)
